The nature of series [1]: Antiproliferative activity against human PC3 cells after 48 hrs by SRB assay. The class given is functional. As to conditions: PC-3, 48 h. The gist of the method: (§1)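 Cells kept in RPMI 1640 with 5% FBS and 1% penicillin/streptomycin at 37 °C, 5% CO2, and used at passages 5–12. Seeded at 3 to 5 x 10^4 cells/mL and exposed 48 h to 0.25, 2.5, 25 and 250 µg/mL in DMSO/RPMI (final DMSO ≤ 0.25%). Doxorubicin 0.025–25 µg/mL served as positive control. Fixed with 50% TCA at T0 and at endpoint, SRB protein read at 540 nm. Growth was T0-corrected and GI50 taken by non-linear regression.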
For orientation: In SRB staining, fixed cells bind dye roughly in proportion to their protein.

Series [2] relates to HaCaT. Put plainly: Selectivity index, ratio of GI50 for human HaCaT cells to GI50 for human HT-29 cells. The class given is functional.
The subject of series [3] is HaCaT. Briefly: Selectivity index, ratio of GI50 for human HaCaT cells to GI50 for human U251 cells. The class given is functional.
For another series, the system named is U-251. Put plainly: Antiproliferative activity against human U251 cells after 48 hrs by SRB assay. It is filed as functional. As to conditions: U-251, 48 h. The gist of the method: as §1
In series [4] the test system is NCI-H460. Put plainly: Antiproliferative activity against human NCI-H460 cells after 48 hrs by SRB assay. It is filed as functional. To be noted: NCI-H460, 48 h. The gist of the method: as §1
In another series the test system is HT-29. Put plainly: Antiproliferative activity against human HT-29 cells after 48 hrs by SRB assay. It is filed as functional. As to conditions: HT-29, 48 h. In short, it runs like this:
as §1

In series [5] the test system is NCI-H460. Briefly: Selectivity index, ratio of GI50 for human HaCaT cells to GI50 for human NCI-H460 cells. It is filed as functional.
A further series has as its system MCF7. Put plainly: Antiproliferative activity against human MCF7 cells after 48 hrs by SRB assay. The class given is functional. As to conditions: MCF7, 48 h. The gist of the method:
as §1

A further series has as its system 786-0. Briefly: Antiproliferative activity against human 786-0 cells after 48 hrs by SRB assay. It is filed as functional. As to conditions: 786-0, 48 h. In short, it runs like this:
as §1

The test system of series [6] is HaCaT. Briefly: Selectivity index, ratio of GI50 for human HaCaT cells to GI50 for human PC3 cells. It is filed as functional.
A short description of series [7]: Cytotoxicity against human HaCaT cells after 48 hrs by SRB assay. It is filed as cell-based. In short, it runs like this:
as §1

In series [8] the test system is HaCaT. Put plainly: Selectivity index, ratio of GI50 for human HaCaT cells to GI50 for human 786-0 cells. The class given is functional.
For series [9], the system named is HaCaT. Put plainly: Selectivity index, ratio of GI50 for human HaCaT cells to GI50 for human MCF7 cells. The class given is functional.
The subject of series [10] is HaCaT. Put plainly: Selectivity index, ratio of GI50 for human HaCaT cells to GI50 for human NCI-ADR-RES cells. The class given is functional.
A short description of series [11]: Antiproliferative activity against human NCI-ADR-RES cells after 48 hrs by SRB assay. It is filed as functional. The gist of the method: as §1

Values after ≈ are worked out from the molar mass of the structure shown.

What is called GI50 is the concentration giving 50% growth inhibition. The low end stands for greater sensitivity of the cells, the high end for lower sensitivity of the cells. Take `COc1ccc2cc(CCCO)oc(=O)c2c1`: the GI50 in series [1] amounted to 25.9 µg/mL (≈ 111 µM); with U-251, 28.9 µg/mL (≈ 123 µM); in the series with NCI-H460 [4], 29.1 µg/mL (≈ 124 µM); in the series on HT-29 it was 29.1 µg/mL (≈ 124 µM); in the series with MCF7 it was 25.8 µg/mL (≈ 110 µM); in the series with 786-0, 26.9 µg/mL (≈ 115 µM). In series [11], this compound returned a 50% growth inhibitory concentration (GI50) of 28.1 µg/mL (≈ 120 µM). The RatioGI50 in the series on HaCaT [2] is reported as 1; in the series on HaCaT [3], 1; with NCI-H460 [5] it was 1; in the series with HaCaT [6], 1.12; in the series with HaCaT [8], 1.08; with HaCaT [9], 1.12. In addition, the RatioGI50 in the series on HaCaT [10] was determined as 1.03. In series [7], the concentration for 50% growth inhibition (GI50) at 48 h came out at 29 µg/mL (≈ 124 µM).

Turning to `CCCCCOCCCC1Cc2ccc(OC)cc2C(=O)O1` (racemic), the GI50 in series [1] was found to be 29.5 µg/mL (≈ 96.3 µM); with U-251, 32.2 µg/mL (≈ 105 µM); in the series with NCI-H460 [4] it was 33.7 µg/mL (≈ 110 µM); in the series with HT-29 it was 43.5 µg/mL (≈ 142 µM); in the series on MCF7, 32.3 µg/mL (≈ 105 µM); in the series on 786-0, 31.9 µg/mL (≈ 104 µM). Besides, growth in series [11] was halved (GI50) at 42.3 µg/mL (≈ 138 µM). Besides, the RatioGI50 in the series on HaCaT [2] is given as 0.74; with HaCaT [3] it was 1; in the series with NCI-H460 [5], 0.96; in the series with HaCaT [6], 1.09; in the series on HaCaT [8] it was 1.01; in the series with HaCaT [9] it was 1. In addition, in the series on HaCaT [10], the RatioGI50 was 0.76. Moreover, the GI50 at 48 h in series [7] is 32.3 µg/mL (≈ 105 µM).

With `COc1ccc2c(c1)C(=O)OC(CO)C2` (racemic), the 50% growth inhibitory concentration (GI50) is 175 µg/mL (≈ 842 µM) in [1]; no less than 250 µg/mL with U-251; no less than 250 µg/mL with NCI-H460 [4]; no less than 250 µg/mL with HT-29; 250 µg/mL (≈ 1200 µM) in the series on MCF7; no less than 250 µg/mL with 786-0. For the same compound, in [11], the GI50 was no less than 250 µg/mL. In addition, the RatioGI50 is listed as greater than 1.43 in the series with HaCaT [6] and greater than 1 with HaCaT [9]. The compound also registered a 50% growth inhibitory concentration (GI50) at 48 h in [7] of no less than 250 µg/mL.

Turning to `COc1ccc2c(c1)C(=O)OC(CCCSc1nnnn1-c1ccccc1)C2` (racemic), the GI50 was 45.1 µg/mL (≈ 114 µM) in series [1]; no less than 250 µg/mL in the series with U-251; no less than 250 µg/mL in the series with NCI-H460 [4]; 13.7 µg/mL (≈ 34.6 µM) in the series with HT-29; 18.6 µg/mL (≈ 46.9 µM) in the series on MCF7; no less than 250 µg/mL in the series with 786-0. In series [11], this compound displayed a concentration for 50% growth inhibition (GI50) of 132 µg/mL (≈ 333 µM). Besides, the RatioGI50 is given as greater than 18.25 with HaCaT [2], greater than 5.54 with HaCaT [6], greater than 13.44 in the series with HaCaT [9] and greater than 1.89 in the series on HaCaT [10]. Moreover, the 50% growth inhibitory concentration (GI50) at 48 h in series [7] was no less than 250 µg/mL.

Consider `COc1ccc2c(c1)C(=O)OC(CCCn1nnnc1-c1ccccc1)C2` (racemic), for which the GI50 was 23.9 µg/mL (≈ 65.6 µM) in series [1]; 226 µg/mL (≈ 621 µM) in the series with U-251; 211 µg/mL (≈ 578 µM) with NCI-H460 [4]; 31.2 µg/mL (≈ 85.6 µM) in the series on HT-29; 28.2 µg/mL (≈ 77.4 µM) with MCF7; no less than 250 µg/mL in the series on 786-0. In [11], this compound gave a 50% growth inhibitory concentration (GI50) of 142 µg/mL (≈ 390 µM). Also, the RatioGI50 with HaCaT [2] was greater than 8.01; in the series on HaCaT [3] it was greater than 2.29; with NCI-H460 [5], greater than 1.19; in the series on HaCaT [6] it was greater than 10.5; with HaCaT [9], greater than 8.87; with HaCaT [10], greater than 1.76. Also, the GI50 at 48 h in series [7] was no less than 250 µg/mL.

`O=C1OC(CO)Cc2ccccc21` (racemic): the concentration for 50% growth inhibition (GI50) in [1] was no less than 250 µg/mL; with U-251, no less than 250 µg/mL; in the series with NCI-H460 [4] it was no less than 250 µg/mL; in the series with HT-29 it was no less than 250 µg/mL; in the series with MCF7, 0.66 µg/mL (≈ 3.7 µM); with 786-0 it was no less than 250 µg/mL. The compound further came in with a GI50 in series [11] of no less than 250 µg/mL. In series [7], this compound gave a GI50 at 48 h of no less than 250 µg/mL. Besides, the RatioGI50 in the series on HaCaT [9] is reported as greater than 378.79.

For the compound `COc1ccc2c(c1)C(=O)OC(CCCO)C2` (racemic), the GI50 in [1] turned out to be 70.7 µg/mL (≈ 299 µM); in the series with U-251, 135 µg/mL (≈ 571 µM); in the series on NCI-H460 [4] it was 136 µg/mL (≈ 574 µM); in the series on HT-29, 132 µg/mL (≈ 559 µM); with MCF7 it was 80.8 µg/mL (≈ 342 µM); with 786-0 it was 102 µg/mL (≈ 430 µM). In series [11], this compound gave a concentration for 50% growth inhibition (GI50) of 93.3 µg/mL (≈ 395 µM). For the same compound, the RatioGI50 in the series with HaCaT [2] came to 0.99; with HaCaT [3], 0.97; in the series on NCI-H460 [5] it was 0.96; with HaCaT [6], 1.84; in the series with HaCaT [8], 1.28; in the series with HaCaT [9] it was 1.12. In the series on HaCaT [10], the RatioGI50 is given as 1.4. In series [7], this compound had a concentration for 50% growth inhibition (GI50) at 48 h of 130 µg/mL (≈ 551 µM).

`COc1cccc2c1C(=O)c1c(O)c3c(c(O)c1C2=O)C[C@@](O)(C(=O)CO)C[C@@H]3O[C@H]1C[C@H](N)[C@H](O)[C@H](C)O1` [DOXORUBICIN]: the GI50 in series [1] was 0.085 µg/mL (≈ 0.156 µM); in the series with U-251, less than 0.025 µg/mL; in the series on NCI-H460 [4], less than 0.025 µg/mL; in the series with HT-29, 0.13 µg/mL (≈ 0.239 µM); in the series with MCF7 it was less than 0.025 µg/mL; in the series with 786-0, 0.025 µg/mL (≈ 0.046 µM). In [11], the GI50 was determined as 0.14 µg/mL (≈ 0.258 µM). Moreover, the GI50 at 48 h in [7] was less than 0.025 µg/mL.

The values are drawn from ChEMBL document CHEMBL3769392, “Synthesis, antiproliferative activities, and computational evaluation of novel isocoumarin and 3,4-dihydroisocoumarin derivatives” (Eur J Med Chem, 2016).
